Article PMC7744356 (European journal of medicinal chemistry, 2020)
“Also recorded” adds a separate entry of the source.

Key:
Type in all cases: cell-based
N1303K-CFTR [1] = target: T1, N1303K-CFTR (Homo sapiens, UniProt P13569, N1303K); assay: Co-potentiator activity in N1303K-CFTR expressing FRT cell model; settings: for co-potentiator activity (in words) / VMAX: N1303K-CFTR expressing FRT cells; for VMAX: 20 = 100%; for fold more potent than 20: EC50 relative to 20
Method in brief: (§1)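 FRT cells stably expressing N1303K-CFTR, grown on permeable supports and corrected with 3 μM VX-661 for 18–24 h. Short-circuit current was recorded at 37 °C in HCO3-buffered solutions with a chloride gradient and the basolateral membrane permeabilized with 250 μg/ml amphotericin B. Additions: 20 μM forskolin, 5 μM VX-770, rising test compound concentrations, then 10 μM CFTRinh-172. EC50 and maximal response come from concentration-dependence data (n=3, mean ± S.E.M.), with potency relative to a reference co-potentiator.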

I1234del-CFTR = I1234del-CFTR (Homo sapiens, UniProt P13569, DEL1234-1239); assay: Short-circuit current in gene-edited 16HBE14o- cells expressing I1234del-CFTR; settings: 10 μM 2i
Method in brief: (§2)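 Gene-edited 16HBE14o- human bronchial epithelial cells carrying endogenous N1303K or I1234del CFTR were grown on permeable supports. The I1234del cells were corrected with 18 μM VX-661 plus 3 μM VX-445 for 18–24 h. Short-circuit current was measured at 37 °C in Hepes-buffered solutions with a chloride gradient. Additions: 20 μM forskolin, 5 μM VX-770, 10 μM test compound, then 10 μM CFTRinh-172. The CFTRinh-172-inhibitable ΔIsc is compared with the VX-770-alone response (mean ± S.E.M., n=3, unpaired t-test).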

N1303K-CFTR [2] = target: T1, N1303K-CFTR; assay: Short-circuit current in FRT cells expressing N1303K-CFTR; settings: N1303K-CFTR EC50
Method in brief: as §1

R347P-CFTR = R347P-CFTR (Homo sapiens, UniProt P13569, R347P); assay: Short-circuit current in FRT cells expressing R347P-CFTR; settings: 20 μM 2i after 20 μM forskolin and 5 μM VX-770
Method in brief: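 Permeabilized FRT monolayers stably expressing R347P-CFTR were pre-corrected with 3 μM VX-661 for 18–24 h. Short-circuit current was measured at 37 °C in HCO3-buffered solutions under a chloride gradient, with the basolateral membrane opened using 250 μg/ml amphotericin B. Sequential additions: 20 μM forskolin, 5 μM VX-770, 20 μM test compound, then 10 μM CFTRinh-172.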

N1303K-CFTR [3] = target: T1, N1303K-CFTR; assay: Short-circuit current in gene-edited 16HBE14o- cells expressing N1303K-CFTR
Method in brief: as §2

co-potentiator activity (in words) (N1303K-CFTR [1]) | Compound | further results
inactive | COc1ccc2[nH]c3c(c2c1)CCN[C@@]31CCN2Cc3ccccc3C[C@H]2C1 (racemic) [6b, (+/−)-(2R,11aS)-6’-methoxy-1,2’,3,3’,4,4’,6,9’,11,11a-decahydrospiro[pyrido[1,2-b]isoquinoline-2,1’-pyrido[3,4-b]indole]] | 
 | COc1ccc2[nH]c3c(c2c1)CCNC31CCN(Cc2cc(Cl)ccc2[N+](=O)[O-])CC1 [1c, 1-(5-Chloro-2-nitrobenzyl)-6’-methoxy-2’,3’,4’,9’-tetrahydrospiro[piperidine-4,1’-pyrido[3,4-b]indole]] | VMAX (N1303K-CFTR [1]): improved Vmax
decreased activity | COc1ccc2[nH]c3c(c2c1)CCNC31CCN(Cc2ccc(Cl)cc2Cl)CC1 [1d, 1-(2,4-Dichlorobenzyl)-6’-methoxy-2’,3’,4’,9’-tetrahydrospiro[piperidine-4,1’-pyrido[3,4-b]indole]] | 
decreased activity | COc1ccc2[nH]c3c(c2c1)CCNC31CCN(Cc2cc(F)cc(Cl)c2)CC1 [1e, 1-(3-Chloro-5-fluorobenzyl)-6’-methoxy-2’,3’,4’,9’-tetrahydrospiro[piperidine-4,1’-pyrido[3,4-b]indole]] | 
 | COc1ccc2[nH]c3c(c2c1)CCNC31CCN(Cc2ccc(F)c(Cl)c2F)CC1 [1j, 1-(3-Chloro-2,4-difluorobenzyl)-6’-methoxy-2’,3’,4’,9’-tetrahydrospiro[piperidine-4,1’-pyrido[3,4-b]indole]] | VMAX (N1303K-CFTR [1]): improved Vmax
active | COc1ccc2[nH]c3c(c2c1)CCNC31CCN(Cc2ccc(F)cc2F)CC1 [2a, 1-(2,4-Difluorobenzyl)-6’-methoxy-2’,3’,4’,9’-tetrahydrospiro[piperidine-4,1’-pyrido[3,4-b]indole]] | 
active | COc1ccc2[nH]c3c(c2c1)CCNC31CCN(Cc2cc(F)cc(F)c2)CC1 [2c, 1-(3,5-Difluorobenzyl)-6’-methoxy-2’,3’,4’,9’-tetrahydrospiro[piperidine-4,1’-pyrido[3,4-b]indole]] | 
active | COc1ccc2[nH]c3c(c2c1)CCNC31CCN(Cc2c(F)c(F)c(F)c(F)c2F)CC1 [2e, 6’-Methoxy-1-((perfluorophenyl)methyl)-2’,3’,4’,9’-tetrahydrospiro[piperidine-4,1’-pyrido[3,4-b]indole]] | 
most potent | COc1ccc2[nH]c3c(c2c1)CCNC31CCN(Cc2cc(F)c(F)cc2F)CC1 [2i, 6’-Methoxy-1-(2,4,5-trifluorobenzyl)-2’,3’,4’,9’-tetrahydrospiro[piperidine-4,1’-pyrido[3,4-b]indole]] | fold greater response than VX-770 alone (I1234del-CFTR): ~2 fold; fold improvement in potency over the original compound (20) (N1303K-CFTR [2]): ~ 17 fold; activation of R347P-CFTR (in words) (R347P-CFTR): not activated; fold greater response than VX-770 alone (N1303K-CFTR [3]; 10 μM 2i): approximately 6 fold; CFTRinh-172-inhibitable short-circuit current response (N1303K-CFTR [3]; 10 μM 2i after 20 μM forskolin and 5 μM VX-770, mean ± S.E.M., n=3): 16.1 ± 0.4 μA/cm^2
inactive | COc1ccc2[nH]c3c(c2c1)CCNC31CCNCC1 [3a, 6’-Methoxy-2’,3’,4’,9’-tetrahydrospiro[piperidine-4,1’-pyrido[3,4-b]indole]] | 
active, but less potent | COc1ccc2[nH]c3c(c2c1)CCNC31CCN(Cc2ccco2)CC1 [3e, 1-(Furan-2-ylmethyl)-6’-methoxy-2’,3’,4’,9’-tetrahydrospiro[piperidine-4,1’-pyrido[3,4-b]indole]] | 
active, but less potent | COc1ccc2[nH]c3c(c2c1)CCNC31CCN(Cc2ccccn2)CC1 [3f, 6’-Methoxy-1-(pyridin-2-ylmethyl)-2’,3’,4’,9’-tetrahydrospiro[piperidine-4,1’-pyrido[3,4-b]indole]] | Emax (N1303K-CFTR [1]; FRT, read-out: VMAX): 107%
active, but less potent | COc1ccc2[nH]c3c(c2c1)CCNC31CCN(Cc2cccnc2)CC1 [3g, 6’-Methoxy-1-(pyridin-3-ylmethyl)-2’,3’,4’,9’-tetrahydrospiro[piperidine-4,1’-pyrido[3,4-b]indole]] | 
inactive | COc1ccc2[nH]c3c(c2c1)CCNC31CCCN(Cc2ccc(F)cc2F)CC1 (stereo not drawn) [4a, 1-(2,4-Difluorobenzyl)-6’-methoxy-2’,3’,4’,9’-tetrahydrospiro[azepane-4,1’-pyrido[3,4-b]indole]] | 
abolished activity | COc1ccc2[nH]cc(CCNC3CCN(Cc4ccccc4)CC3)c2c1 [4d, 1-Benzyl-N-(2-(5-methoxy-1H-indol-3-yl)ethyl)piperidin-4-amine] | 
decreased activity | COc1ccc2c3c([nH]c2c1)C1(CCN(Cc2ccc(F)cc2F)CC1)NCC3 [5d, 1-(2,4-Difluorobenzyl)-7’-methoxy-2’,3’,4’,9’-tetrahydrospiro[piperidine-4,1’-pyrido[3,4-b]indole]] | fold more potent than 20 (N1303K-CFTR [1]): approximately 4 fold
inactive; also recorded: inactivity | COc1ccc2c(c1)c1c(n2C)C2(CCN(Cc3ccc(F)cc3F)CC2)NCC1 [5e, 1-(2,4-Difluorobenzyl)-6’-methoxy-9’-methyl-2’,3’,4’,9’-tetrahydrospiro[piperidine-4,1’-pyrido[3,4-b]indole]] | 

Compound | co-potentiator activity (in words) (N1303K-CFTR [1]) | further results
COc1ccc2[nH]c3c(c2c1)CCNC31CCN(CCc2ccccc2)CC1 [3c, 6’-Methoxy-1-phenethyl-2’,3’,4’,9’-tetrahydrospiro[piperidine-4,1’-pyrido[3,4-b]indole]] | greatly reduced activity; also recorded: inactive | 
COc1ccc2[nH]c3c(c2c1)CCNC31CCN(CCCc2ccccc2)CC1 [3d, 6’-Methoxy-1-(3-phenylpropyl)-2’,3’,4’,9’-tetrahydrospiro[piperidine-4,1’-pyrido[3,4-b]indole]] | greatly reduced activity; also recorded: inactive | 
COc1ccc2[nH]c3c(c2c1)CCNC31CCN(Cc2ccc(F)cc2F)C1 (stereo not drawn) [4b, 1’-(2,4-Difluorobenzyl)-6-methoxy-2,3,4,9-tetrahydrospiro[pyrido[3,4-b]indole-1,3’-pyrrolidine]] | inactive; also recorded: abolished activity | 
COc1ccc2[nH]c3c(c2c1)CCNC31CCCN(Cc2ccc(F)cc2F)C1 (stereo not drawn) [4c, 1-(2,4-Difluorobenzyl)-6’-methoxy-2’,3’,4’,9’-tetrahydrospiro[piperidine-3,1’-pyrido[3,4-b]indole]] | inactive; also recorded: abolished activity | 
Fc1ccc(CN2CCC3(CC2)NCCc2c3[nH]c3ccc(Cl)cc23)c(F)c1 [5c, 6’-Chloro-1-(2,4-difluorobenzyl)-2’,3’,4’,9’-tetrahydrospiro[piperidine-4,1’-pyrido[3,4-b]indole]] | tolerated | fold more potent than 20 (N1303K-CFTR [1]): approximately 4 fold
